In ChEMBL document CHEMBL4823247, “Natural Isoflavones and Semisynthetic Derivatives as Pancreatic Lipase Inhibitors” (J Nat Prod, 2021):
The source made the active and inactive calls. No cut-off for these calls is given here.

Legend:
[1] = Inhibition of pig pancreatic lipase type 2 using p-nitrophenyl butyrate as substrate preincubated with enzyme for 10 mins followed by susbtrate addition and measured after 30 mins by spectrophotometric analysis; parameters: species or system Sus scrofa
How it was run: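 PL (300 U/mL stock, in 50 mM phosphate buffer pH 7.2) was preincubated with compound aliquots (MeOH or MeOH:DMSO 95:5 stocks) for 10 min at 37 °C. p-Nitrophenyl butyrate (3.2 mM stock) was then added and incubated 30 min at 37 °C with shaking, read at 405 nm. Five concentrations per compound, in triplicate. % inhibition was taken from absorbance vs no-compound control, and IC50 by regression.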

Sus scrofa [2] = species on record: Sus scrofa; assay: Binding affinity to pig pancreatic lipase type 2 assessed as Stern-Volmer quenching constant at 27 degC measured after 1 min by Stern-Volmer plot analysis
How it was run: (§1)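 Intrinsic Trp fluorescence titration of PL, 1.1 μM in 0.1 M phosphate buffer with 0.1 M NaCl, pH 7.4, by successive 1 or 2 μL additions of compound. Run at 27, 32 and 37 °C, each in triplicate. Excitation 285 nm, slits 10 nm. Spectrum recorded 1 min after each addition. Intensity at the emission maximum was used for Stern–Volmer plots.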

Sus scrofa [3] = species on record: Sus scrofa; assay: Binding affinity to pig pancreatic lipase type 2 assessed as Stern-Volmer quenching constant at 32 degC measured after 1 min by Stern-Volmer plot analysis; how it was run: as §1
Sus scrofa [4] = species on record: Sus scrofa; assay: Binding affinity to pig pancreatic lipase type 2 assessed as Stern-Volmer quenching constant at 37 degC measured after 1 min by Stern-Volmer plot analysis; how it was run: as §1
Sus scrofa [5] = species on record: Sus scrofa; assay: Binding affinity to pig pancreatic lipase type 2 assessed as decrease in fluorescence intensity at 27 degC measured after 1 min by fluorescence spectral analysis; how it was run: as §1
Sus scrofa [6] = species on record: Sus scrofa; assay: Binding affinity to pig pancreatic lipase type 2 assessed as decrease in fluorescence intensity at 32 degC measured after 1 min by fluorescence spectral analysis; how it was run: as §1
Sus scrofa [7] = species on record: Sus scrofa; assay: Binding affinity to pig pancreatic lipase type 2 assessed as decrease in fluorescence intensity at 37 degC measured after 1 min by fluorescence spectral analysis; how it was run: as §1
Sus scrofa [8] = species on record: Sus scrofa; assay: Binding affinity to pig pancreatic lipase type 2 assessed as bathochromic shift of maximum fluorescence intensity at 27 degC measured after 1 min by fluorescence spectral analysis; how it was run: as §1
Sus scrofa [9] = species on record: Sus scrofa; assay: Binding affinity to pig pancreatic lipase type 2 assessed as bathochromic shift of maximum fluorescence intensity at 32 degC measured after 1 min by fluorescence spectral analysis; how it was run: as §1
Sus scrofa [10] = species on record: Sus scrofa; assay: Binding affinity to pig pancreatic lipase type 2 assessed as bathochromic shift of maximum fluorescence intensity at 37 degC measured after 1 min by fluorescence spectral analysis; how it was run: as §1
Sus scrofa [11] = species on record: Sus scrofa; assay: Binding affinity to pig pancreatic lipase type 2 assessed as quenching rate constant at 27 degC measured after 1 min by Stern-Volmer plot analysis; how it was run: as §1
Sus scrofa [12] = species on record: Sus scrofa; assay: Binding affinity to pig pancreatic lipase type 2 assessed as quenching rate constant at 32 degC measured after 1 min by Stern-Volmer plot analysis; how it was run: as §1
Sus scrofa [13] = species on record: Sus scrofa; assay: Binding affinity to pig pancreatic lipase type 2 assessed as quenching rate constant at 37 degC measured after 1 min by Stern-Volmer plot analysis; how it was run: as §1
Sus scrofa [14] = species on record: Sus scrofa; assay: Binding affinity to pig pancreatic lipase type 2 assessed as binding constant at 27 degC measured after 1 min by Stern-Volmer plot analysis; how it was run: as §1
Sus scrofa [15] = species on record: Sus scrofa; assay: Binding affinity to pig pancreatic lipase type 2 assessed as binding constant at 32 degC measured after 1 min by Stern-Volmer plot analysis; how it was run: as §1
Sus scrofa [16] = species on record: Sus scrofa; assay: Binding affinity to pig pancreatic lipase type 2 assessed as binding constant at 37 degC measured after 1 min by Stern-Volmer plot analysis; how it was run: as §1
[17] = Competitive inhibition of pig pancreatic lipase type 2 using varying concentrations of p-nitrophenyl butyrate as substrate measured every 1 min for 30 mins by Lineweaver-Burk plot analysis; parameters: species or system Sus scrofa
How it was run: (§2)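 A405 was read every 1 min for 30 min. Mode of inhibition was from Lineweaver–Burk plots of 1/v0 vs 1/[S]. Ki and K'i were obtained from replots of slope and y-intercept versus inhibitor concentration.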

[18] = Non-competitive inhibition of pig pancreatic lipase type 2 using varying concentrations of p-nitrophenyl butyrate as substrate measured every 1 min for 30 mins by Lineweaver-Burk plot analysis; parameters: species or system Sus scrofa; how it was run: as §2

Row | IC50 [1] [µM] | KSV (Sus scrofa [2]) | KSV (Sus scrofa [3]) | KSV (Sus scrofa [4]) | Activity (Sus scrofa [5]) | Activity (Sus scrofa [6]) | Activity (Sus scrofa [7]) | Activity (Sus scrofa [8]) | Activity (Sus scrofa [9]) | Activity (Sus scrofa [10]) | Kq (Sus scrofa [11]) | Kq (Sus scrofa [12]) | Kq (Sus scrofa [13]) | Ka (Sus scrofa [14]) | Ka (Sus scrofa [15]) | Ka (Sus scrofa [16]) | Ki [17] [µM] | Ki [18] [µM] | SMILES
1 | 0.6 |  |  |  |  |  |  |  |  |  |  |  |  |  |  |  |  |  | CCCCCCCCCCC[C@@H](C[C@@H]1OC(=O)[C@H]1CCCCCC)OC(=O)[C@H](CC(C)C)NC=O [ORLISTAT]
2 | 360 |  |  |  |  |  |  |  |  |  |  |  |  |  |  |  |  |  | COc1ccc2c(=O)c(-c3ccc(OC)c(OC)c3)coc2c1
3 | 100 |  |  |  |  |  |  |  |  |  |  |  |  |  |  |  |  |  | COc1ccc(-c2coc3c(Br)c(O)ccc3c2=O)cc1Br
4 | 87 | 4.69 10^4L/mol | 3.34 10^4L/mol | 2.29 10^4L/mol | Active | Active | Active | Active | Active | Active | 2.95 10^13L/mol.s | 2.1 10^13L/mol.s | 1.43 10^13L/mol.s | 12.4 10^4L/mol | 8.47 10^4L/mol | 1.47 10^4L/mol | 320 | 1900 | COc1ccc(-c2coc3c(Br)c(O)ccc3c2=O)cc1
5 | 93 |  |  |  |  |  |  |  |  |  |  |  |  |  |  |  |  |  | COc1ccc(-c2coc3c(O)c(O)ccc3c2=O)cc1
6 | 60 | 1.88 10^4L/mol | 1.5 10^4L/mol | 1.07 10^4L/mol | Active | Active | Active | Active | Active | Active | 1.18 10^13L/mol.s | 0.94 10^13L/mol.s | 0.67 10^13L/mol.s | 1.24 10^4L/mol | 0.87 10^4L/mol | 0.44 10^4L/mol | 80 |  | O=c1c(-c2ccc(O)cc2)coc2cc(O)cc(O)c12 [GENISTEIN]
7 | 120 | 0.72 10^4L/mol | 1.02 10^4L/mol | 1.06 10^4L/mol | Active | Active | Active | Active | Active | Active | 0.45 10^13L/mol.s | 0.64 10^13L/mol.s | 0.66 10^13L/mol.s | 0.16 10^4L/mol | 0.22 10^4L/mol | 0.27 10^4L/mol | 640 | 2900 | COc1ccc(-c2coc3cc(O)ccc3c2=O)cc1 [FORMONONETIN]
8 | 92 |  |  |  |  |  |  |  |  |  |  |  |  |  |  |  |  |  | Cc1cc(O)cc2occ(-c3ccc(O)c(O)c3)c(=O)c12
9 | 70 |  |  |  |  |  |  |  |  |  |  |  |  |  |  |  |  |  | O=c1c(-c2ccc(O)c(O)c2)coc2cc(O)ccc12
10 | 63 | 0.58 10^4L/mol | 0.96 10^4L/mol | 1.11 10^4L/mol | Active | Active | Active | Active | Active | Active | 0.36 10^13L/mol.s | 0.6 10^13L/mol.s | 0.7 10^13L/mol.s | 0.32 10^4L/mol | 1.99 10^4L/mol | 3.21 10^4L/mol | 90 | 1200 | O=c1c(-c2cc(Br)c(O)c(Br)c2)coc2c(Br)c(O)ccc12
11 | 122 |  |  |  |  |  |  |  |  |  |  |  |  |  |  |  |  |  | CC(=O)Oc1ccc2c(=O)c(-c3ccc(OC(C)=O)c(OC(C)=O)c3)coc2c1
12 | 83 | 8.95 10^4L/mol | 4.94 10^4L/mol | 4.08 10^4L/mol | Active | Active | Active | Active | Active | Active | 5.62 10^13L/mol.s | 3.11 10^13L/mol.s | 2.57 10^13L/mol.s | 5.3 10^4L/mol | 1.2 10^4L/mol | 1.02 10^4L/mol | 300 | 630 | O=c1c(-c2ccc(O)cc2)coc2cc(O)ccc12 [DAIDZEIN]
